Measurements: PMC2880618 (Bioconjugate chemistry, 2009)
Several values for one entry are separate records, joined by “and”; a condition that tells them apart may be missing. Identical values can stand only once.

Experiments:
sigma-2 receptor = molecular target: T1, sigma-2 receptor (Rattus norvegicus, UniProt Q5U3Y7); assay: Sigma-2 receptor competitive binding assay
T1 sequence (Q5U3Y7 1-176): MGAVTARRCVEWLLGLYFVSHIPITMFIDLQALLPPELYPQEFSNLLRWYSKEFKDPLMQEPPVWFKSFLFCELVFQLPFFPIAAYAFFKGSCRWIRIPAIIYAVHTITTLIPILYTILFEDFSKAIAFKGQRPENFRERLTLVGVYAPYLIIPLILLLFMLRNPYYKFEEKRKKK
Summary of the method: (§1)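 Sigma-1: guinea pig brain membranes with 3H-PENT. Sigma-2: rat liver membranes from Sprague-Dawley rats with 3H-DTG, plus 1 μM dextrallorphane to mask sigma-1 sites.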

sigma-1 receptor = sigma-1 receptor (Cavia porcellus, UniProt Q60492); assay: Sigma-1 receptor competitive binding assay; design: species or system guinea pig
Chain of sigma-1 receptor (Q60492 whole entry): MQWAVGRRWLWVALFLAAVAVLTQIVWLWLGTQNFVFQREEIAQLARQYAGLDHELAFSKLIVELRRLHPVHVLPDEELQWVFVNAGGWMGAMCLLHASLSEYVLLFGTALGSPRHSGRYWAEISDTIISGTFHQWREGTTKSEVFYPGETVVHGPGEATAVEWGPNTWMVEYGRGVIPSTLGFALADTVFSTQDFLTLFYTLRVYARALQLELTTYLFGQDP
Summary of the method: as §1

B16F1 melanoma cells = assay: In vitro uptake assay in melanoma cells; format: cell-based, mouse; conditions: 1×10^6 cells/tube, 60 min, room temperature, n=3 tubes
Summary of the method: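 B16F1 mouse melanoma cells grown in DMEM with 10% FBS at 37°C, 5% CO2. At 80–90% confluence they were trypsinized and resuspended in PBS pH 7.4. Aliquots of 1×10^5, 5×10^5, 8×10^5 and 1×10^6 cells in triplicate tubes got ~200 Kcpm radiotracer for 1 hr at 22°C. Tubes were centrifuged and pellets washed with PBS; wash and pellet were gamma-counted. Uptake = % of total added activity in pellet.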

[1] = Tissue distribution studies in normal ICR mice; format: in vivo; conditions: tail vein, mean±SEM n=5
Summary of the method: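 Normal ICR mice (6–8 weeks) received ~15 μCi radiotracer in 100 μL saline by tail vein. At 30, 60, 120 and 180 min mice were euthanized; tissues removed, washed with PBS, weighed and gamma-counted with an injected-dose standard. Values expressed as %ID/g; group differences by unpaired Student's t-test, P<0.05.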

[2] = Lipophilicity, shake flask 1-octanol/PBS pH 7.4; format: physicochemical; conditions: 1-octanol/phosphate-buffered saline
Summary of the method: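 Shake-flask partition: ~500 Kcpm radiotracer added to 1 mL 1-octanol plus 1 mL PBS pH 7.4, in triplicate. Tubes vortexed 3 min and layers allowed to separate. 100 μL aliquots of each phase counted for radioactivity; log P calculated from the counts.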

[3] = system: B16F1 melanoma tumor xenograft; assay: Tissue distribution studies in C57 mice bearing B16F1 tumor xenograft; format: in vivo; conditions: for F-18 uptake in brain, Percent Injected Dose per gram Tissue / F-18 uptake in heart, Percent Injected Dose per gram Tissue / F-18 uptake in intestine, Percent Injected Dose per gram Tissue / F-18 uptake in kidneys, Percent Injected Dose per gram Tissue / F-18 uptake in liver, Percent Injected Dose per gram Tissue / F-18 uptake in lung, Percent Injected Dose per gram Tissue / F-18 uptake in muscle, Percent Injected Dose per gram Tissue / F-18 uptake in spleen, Percent Injected Dose per gram Tissue / F-18 uptake in the tumor / F-18 uptake in blood, Percent Injected Dose per gram Tissue / F-18 uptake in bone, Percent Injected Dose per gram Tissue: C57 mice bearing B16F1 melanoma tumor xenograft; for F-18 uptake in brain, Percent Injected Dose per gram Tissue / F-18 uptake in heart, Percent Injected Dose per gram Tissue / F-18 uptake in intestine, Percent Injected Dose per gram Tissue / F-18 uptake in kidneys, Percent Injected Dose per gram Tissue / F-18 uptake in liver, Percent Injected Dose per gram Tissue / F-18 uptake in lung, Percent Injected Dose per gram Tissue / F-18 uptake in muscle, Percent Injected Dose per gram Tissue / F-18 uptake in spleen, Percent Injected Dose per gram Tissue / F-18 uptake in blood, Percent Injected Dose per gram Tissue / F-18 uptake in bone, Percent Injected Dose per gram Tissue: tail vein, mean±SEM n=5; for F-18 uptake in the tumor: n=5
Summary of the method: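 C57 mice (6–8 weeks) inoculated in the right flank with ~5×10^6 B16F1 cells in 0.1 mL Matrigel:PBS (50:50). Studied once tumors exceeded 200 mm³. ~15 μCi radiotracer in 100 μL saline given by tail vein. Mice euthanized at 30, 60, 120 and 180 min; tissues washed, weighed and gamma-counted against an injected-dose standard. %ID/g ([…], n=5) and tumor-to-tissue ratios reported.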

[4] = C57 normal mice, cited from earlier work
[5] = C57 mice bearing B16F1 melanoma tumor, 180 min post-injection

With `CCN(CC)CCNC(=O)c1ccc(F)cc1` [DAFBA, N-(2-diethylaminoethyl)-4-fluorobenzamide] the IC50 (sigma-2 receptor) was greater than 1 µM and the IC50 (sigma-1 receptor) was greater than 1 µM.
With `CCN(CC)CCNC(=O)c1ccc([18F])cc1` [[^18F]-DAFBA, N-(2-diethylaminoethyl)-4-[^18F]fluorobenzamide] the “percent uptake by cells (percent of total added radioactivity)” value (B16F1 melanoma cells) was 5.60±2.67%, the “F-18 uptake in blood, Percent Injected Dose per gram Tissue” value ([1]; 30 min post injection) was 0.78 ± 0.07 %ID/g and the “F-18 uptake in bone, Percent Injected Dose per gram Tissue” value ([1]; 30 min post injection) was 0.81 ± 0.19 %ID/g. For the same molecule, the “F-18 uptake in brain, Percent Injected Dose per gram Tissue” value ([1]; 30 min post injection) was 2.16 ± 0.32 %ID/g, the “F-18 uptake in heart, Percent Injected Dose per gram Tissue” value ([1]; 30 min post injection) was 1.10 ± 0.14 %ID/g and the “F-18 uptake in kidneys, Percent Injected Dose per gram Tissue” value ([1]; 30 min post injection) was 4.13 ± 0.68 %ID/g. For the same molecule, the “F-18 uptake in liver, Percent Injected Dose per gram Tissue” value ([1]; 30 min post injection) was 3.12 ± 0.62 %ID/g, the “F-18 uptake in lung, Percent Injected Dose per gram Tissue” value ([1]; 30 min post injection) was 1.75 ± 0.43 %ID/g and the “F-18 uptake in muscle, Percent Injected Dose per gram Tissue” value ([1]; 30 min post injection) was 0.88 ± 0.13 %ID/g. The “F-18 uptake in spleen, Percent Injected Dose per gram Tissue” value ([1]; 30 min post injection) was 2.35 ± 0.07 %ID/g, the “F-18 uptake in blood, Percent Injected Dose per gram Tissue” value ([1]; 60 min post injection) was 0.67 ± 0.05 %ID/g and the “F-18 uptake in brain, Percent Injected Dose per gram Tissue” value ([1]; 60 min post injection) was 1.54 ± 0.24 %ID/g. The “F-18 uptake in heart, Percent Injected Dose per gram Tissue” value ([1]; 60 min post injection) was 0.92 ± 0.10 %ID/g, the “F-18 uptake in intestine, Percent Injected Dose per gram Tissue” value ([1]; 60 min post injection) was 1.39 ± 0.54 %ID/g and the “F-18 uptake in liver, Percent Injected Dose per gram Tissue” value ([1]; 60 min post injection) was 3.61 ± 0.48 %ID/g. For the same molecule, the “F-18 uptake in lung, Percent Injected Dose per gram Tissue” value ([1]; 60 min post injection) was 1.84 ± 0.41 %ID/g, the “F-18 uptake in muscle, Percent Injected Dose per gram Tissue” value ([1]; 60 min post injection) was 0.65 ± 0.11 %ID/g and the “F-18 uptake in spleen, Percent Injected Dose per gram Tissue” value ([1]; 60 min post injection) was 1.87 ± 0.46 %ID/g. For the same molecule, the “F-18 uptake in brain, Percent Injected Dose per gram Tissue” value ([1]; 120 min post injection) was 0.52 ± 0.07 %ID/g, the “F-18 uptake in heart, Percent Injected Dose per gram Tissue” value ([1]; 120 min post injection) was 0.28 ± 0.05 %ID/g and the “F-18 uptake in intestine, Percent Injected Dose per gram Tissue” value ([1]; 120 min post injection) was 0.26 ± 0.26 %ID/g. For the same molecule, the “F-18 uptake in kidneys, Percent Injected Dose per gram Tissue” value ([1]; 120 min post injection) was 1.58 ± 0.51 %ID/g, the “F-18 uptake in blood, Percent Injected Dose per gram Tissue” value ([1]; 180 min post injection) was 0.21 ± 0.03 %ID/g and the “F-18 uptake in bone, Percent Injected Dose per gram Tissue” value ([1]; 180 min post injection) was 0.24 ± 0.10 %ID/g. For the same molecule, the “F-18 uptake in heart, Percent Injected Dose per gram Tissue” value ([1]; 180 min post injection) was 0.23 ± 0.03 %ID/g, the “F-18 uptake in intestine, Percent Injected Dose per gram Tissue” value ([1]; 180 min post injection) was 0.40 ± 0.11 %ID/g and the “F-18 uptake in kidneys, Percent Injected Dose per gram Tissue” value ([1]; 180 min post injection) was 1.34 ± 0.36 %ID/g. For the same molecule, the “F-18 uptake in liver, Percent Injected Dose per gram Tissue” value ([1]; 180 min post injection) was 1.12 ± 0.20 %ID/g, the “F-18 uptake in lung, Percent Injected Dose per gram Tissue” value ([1]; 180 min post injection) was 0.49 ± 0.07 %ID/g and the “F-18 uptake in spleen, Percent Injected Dose per gram Tissue” value ([1]; 180 min post injection) was 0.53 ± 0.08 %ID/g. The logP [2] was 1.7, the “F-18 uptake in brain, Percent Injected Dose per gram Tissue” value ([3]; 30 min post injection) was 2.02 ± 0.35 %ID/g and the “F-18 uptake in heart, Percent Injected Dose per gram Tissue” value ([3]; 30 min post injection) was 1.25 ± 0.28 %ID/g. The “F-18 uptake in intestine, Percent Injected Dose per gram Tissue” value ([3]; 30 min post injection) was 1.94 ± 0.51 %ID/g, the “F-18 uptake in kidneys, Percent Injected Dose per gram Tissue” value ([3]; 30 min post injection) was 4.50 ± 1.33 %ID/g and the “F-18 uptake in liver, Percent Injected Dose per gram Tissue” value ([3]; 30 min post injection) was 3.27 ± 0.90 %ID/g. For the same molecule, the “F-18 uptake in lung, Percent Injected Dose per gram Tissue” value ([3]; 30 min post injection) was 2.46 ± 1.27 %ID/g, the “F-18 uptake in muscle, Percent Injected Dose per gram Tissue” value ([3]; 30 min post injection) was 1.09 ± 0.18 %ID/g and the “F-18 uptake in spleen, Percent Injected Dose per gram Tissue” value ([3]; 30 min post injection) was 2.14 ± 0.41 %ID/g. The “F-18 uptake in the tumor” value ([3]; 60 min post injection) was 7.00±2.76 %ID/g, the “F-18 uptake in blood, Percent Injected Dose per gram Tissue” value ([3]; 60 min post injection) was 0.68 ± 0.21 %ID/g and the “F-18 uptake in bone, Percent Injected Dose per gram Tissue” value ([3]; 60 min post injection) was 0.90 ± 0.27 %ID/g. The “F-18 uptake in brain, Percent Injected Dose per gram Tissue” value ([3]; 60 min post injection) was 1.68 ± 0.43 %ID/g, the “F-18 uptake in heart, Percent Injected Dose per gram Tissue” value ([3]; 60 min post injection) was 1.27 ± 0.50 %ID/g and the “F-18 uptake in intestine, Percent Injected Dose per gram Tissue” value ([3]; 60 min post injection) was 1.98 ± 0.88 %ID/g. The “F-18 uptake in kidneys, Percent Injected Dose per gram Tissue” value ([3]; 60 min post injection) was 5.38 ± 1.86 %ID/g, the “F-18 uptake in liver, Percent Injected Dose per gram Tissue” value ([3]; 60 min post injection) was 5.01 ± 2.06 %ID/g and the “F-18 uptake in lung, Percent Injected Dose per gram Tissue” value ([3]; 60 min post injection) was 2.48 ± 1.27 %ID/g. The “F-18 uptake in muscle, Percent Injected Dose per gram Tissue” value ([3]; 60 min post injection) was 1.10 ± 0.38 %ID/g, the “F-18 uptake in spleen, Percent Injected Dose per gram Tissue” value ([3]; 60 min post injection) was 1.83 ± 0.54 %ID/g and the “F-18 uptake in the tumor” value ([3]; 120 min post injection) was 6.57±1.66 %ID/g. The “F-18 uptake in bone, Percent Injected Dose per gram Tissue” value ([3]; 120 min post injection) was 0.57 ± 0.32 %ID/g, the “F-18 uptake in brain, Percent Injected Dose per gram Tissue” value ([3]; 120 min post injection) was 0.64 ± 0.40 %ID/g and the “F-18 uptake in kidneys, Percent Injected Dose per gram Tissue” value ([3]; 120 min post injection) was 1.41 ± 0.11 %ID/g. The “F-18 uptake in liver, Percent Injected Dose per gram Tissue” value ([3]; 120 min post injection) was 2.35 ± 1.20 %ID/g, the “F-18 uptake in lung, Percent Injected Dose per gram Tissue” value ([3]; 120 min post injection) was 1.47 ± 0.47 %ID/g and the “F-18 uptake in muscle, Percent Injected Dose per gram Tissue” value ([3]; 120 min post injection) was 0.57 ± 0.54 %ID/g. For the same molecule, the “F-18 uptake in spleen, Percent Injected Dose per gram Tissue” value ([3]; 120 min post injection) was 0.71 ± 0.37 %ID/g, the “F-18 uptake in blood, Percent Injected Dose per gram Tissue” value ([3]; 180 min post injection) was 0.13 ± 0.03 %ID/g and the “F-18 uptake in bone, Percent Injected Dose per gram Tissue” value ([3]; 180 min post injection) was 0.17 ± 0.05 %ID/g. For the same molecule, the “F-18 uptake in brain, Percent Injected Dose per gram Tissue” value ([3]; 180 min post injection) was 0.29 ± 0.05 %ID/g, the “F-18 uptake in heart, Percent Injected Dose per gram Tissue” value ([3]; 180 min post injection) was 0.21 ± 0.04 %ID/g and the “F-18 uptake in kidneys, Percent Injected Dose per gram Tissue” value ([3]; 180 min post injection) was 0.83 ± 0.23 %ID/g. For the same molecule, the “F-18 uptake in muscle, Percent Injected Dose per gram Tissue” value ([3]; 180 min post injection) was 0.17 ± 0.03 %ID/g, the “F-18 uptake in spleen, Percent Injected Dose per gram Tissue” value ([3]; 180 min post injection) was 0.44 ± 0.25 %ID/g and the “tumor to blood ratio” value ([3]; C57 mice bearing B16F1 melanoma tumor, 60 min post-injection) was 8.3±3. For the same molecule, the “tumor to liver ratio” value [3, 5] was 6.33±1.9, the “tumor to lung ratio” value [3, 5] was 21.90±4.68 and > 20 and the “tumor to muscle ratio” value [3, 5] was 32.91±6.11 and > 20. The “tumor to spleen ratio” value [3, 5] was 14.90±6.47.
In the case of `CCN(CC)CCNC(=O)c1ccc(OC)c(I)c1` [[^*I]IMBA, [^*I]N-(2-diethylaminoethyl) 3-iodo 4-methoxybenzamide], the “radioiodine uptake in blood” value ([4]; 60 min post injection) is given as 0.84±0.08 %ID/g, the “radioiodine uptake in liver” value ([4]; 60 min post injection) is given as 3.09±0.45 %ID/g and the “radioiodine uptake in lungs” value ([4]; 60 min post injection) is given as 1.06±0.23 %ID/g. The “radioiodine uptake in intestine” value [4] was 7.70±4.70 %ID/g and the “radioiodine uptake in the stomach” value [4] was 9.72±1.51 %ID/g.
